Data on 26 compounds can be found in ChEMBL document CHEMBL1127826, “Inhibitors of acyl-CoA:cholesterol acyltransferase (ACAT). 7. Development of a series of substituted N-phenyl-N'-[(1-phenylcyclopentyl)methyl]ureas with enhanced hypocholesterolemic activity” (J Med Chem, 1994).

pIC50: −log10 of the molar value.

The target in test [1] is T1, Acyl-CoA:cholesterol acyltransferase (Oryctolagus cuniculus, UniProt Q95214).
T1 sequence (Q95214 whole entry): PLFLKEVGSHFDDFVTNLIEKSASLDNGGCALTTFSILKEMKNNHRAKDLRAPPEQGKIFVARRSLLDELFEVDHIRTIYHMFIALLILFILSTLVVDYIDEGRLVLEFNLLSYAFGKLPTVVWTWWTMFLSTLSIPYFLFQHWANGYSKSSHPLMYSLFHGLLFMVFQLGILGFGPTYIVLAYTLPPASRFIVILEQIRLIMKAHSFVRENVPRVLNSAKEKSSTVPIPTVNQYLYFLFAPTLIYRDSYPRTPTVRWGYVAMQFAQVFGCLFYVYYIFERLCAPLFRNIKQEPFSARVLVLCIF
The test can be described thus: Tested for in vitro inhibition against Acyl coenzyme A:cholesterol acyltransferase of intestinal microsomes in cholesterol-fed rabbits. Details: species or system Microsome. Summed up: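 Microsomes were prepared from intestine of cholesterol-fed rabbits. ACAT activity was measured using [1-14C]oleoyl-CoA as substrate. Each determination was run in triplicate.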

The species named for test [2] is Rattus norvegicus. In words: Percent change in total cholesterol in peanut oil (5.5%)-, cholic acid (0.3%)-, Cholesterol (1.5%)-fed rats after a single dose. The class given is functional. In short, it runs like this: (§1)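 Male Sprague-Dawley rats (200-225 g), n=5-7/group, given a single oral dose at 4 p.m. as a suspension in 1.5% CMC/0.2% Tween-20 in water (50 mg/kg); controls received vehicle alone. The rats then had free access to chow with peanut oil, cholesterol and cholic acid. At 8 a.m. next day they were bled by cardiac puncture under ether, and serum total cholesterol was measured as % change versus controls (unpaired two-tailed t-test).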

The species named for test [3] is Rattus norvegicus. In words: Percent change in total cholesterol in peanut oil (5.5%) - cholic acid (0.3%) - Cholesterol (1.5%) fed rats after a single dose. It is filed as functional. Summed up: as §1

In test [1], `CC(C)c1cccc(C(C)C)c1NC(=O)NCC1(c2ccc([N+](=O)[O-])cc2)CCCC1` showed a pIC50 of 6.88.
In the case of `COc1ccccc1C1(CNC(=O)Nc2c(C(C)C)cccc2C(C)C)CCCC1`, the pIC50 in test [1] is 7.64. The “Delta TC” value in the test listed under Rattus norvegicus [2] is recorded as -53%.
Consider `CC(C)c1cccc(C(C)C)c1NC(=O)NCC1(c2ccccc2[N+](=O)[O-])CCCC1`, for which, in test [1], the pIC50 is 7.57. Also, in the test filed under Rattus norvegicus [2], the “Delta TC” value is reported as -45%.
For `CC(C)c1cccc(C(C)C)c1NC(=O)NCC1(c2cccc(CO)c2)CCCC1` the same measures were 7.82 and -40%.
For `COC(=O)c1cccc(C2(CNC(=O)Nc3c(C(C)C)cccc3C(C)C)CCCC2)c1` the same measures were 7.47 and -51%.
`CC(C)c1cccc(C(C)C)c1NC(=O)NCC1(c2ccc(Br)cc2)CCCC1`: in test [1], the pIC50 was 7.54. Also, the “Delta TC” value in the test listed under Rattus norvegicus [3] was -59%.
`CC(C)c1cccc(C(C)C)c1NC(=O)NCC1(c2ccc(C(C)(C)C)cc2)CCCC1` gave a pIC50 in test [1] of 7.20. Moreover, the “Delta TC” value in the test filed under Rattus norvegicus [3] is on record as -48%.
With `COc1ccc(C2(CNC(=O)Nc3c(C(C)C)cccc3C(C)C)CCCC2)cc1`, the pIC50 in test [1] was 7.51. For the same compound, the “Delta TC” value in the test listed under Rattus norvegicus [2] was -41%.
For `CC(C)c1cccc(C(C)C)c1NC(=O)NCC1(c2ccc(NCCO)cc2)CCCC1` the same measures were 7.60 and -63%.
Compound `Cc1ccccc1C1(CNC(=O)Nc2c(C(C)C)cccc2C(C)C)CCCC1` showed a negative logarithm of the IC50 (pIC50) in test [1] of 7.77. Besides, the “Delta TC” value in the test filed under Rattus norvegicus [3] is -73%.
As for `CC(C)c1ccc(C2(CNC(=O)Nc3c(C(C)C)cccc3C(C)C)CCCC2)cc1`, the pIC50 in test [1] is 7.32. Also, the “Delta TC” value in the test listed under Rattus norvegicus [3] is -63%.
For the compound `CC(C)c1cccc(C(C)C)c1NC(=O)NCC1(c2cccc([N+](=O)[O-])c2)CCCC1`, the pIC50 in test [1] was 7.29. The “Delta TC” value in the test listed under Rattus norvegicus [2] is -51%.
Compound `CC(C)c1cccc(C(C)C)c1NC(=O)NCC1(c2ccc(O)cc2)CCCC1` had a pIC50 in test [1] of 7.38. For the same compound, the “Delta TC” value in the test listed under Rattus norvegicus [2] is given as -31%.
For the compound `COc1cccc(C2(CNC(=O)Nc3c(C(C)C)cccc3C(C)C)CCCC2)c1`, the pIC50 in test [1] is 7.89. Besides, the “Delta TC” value in the test listed under Rattus norvegicus [2] is reported as -42%.
Compound `CC(C)c1cccc(C(C)C)c1NC(=O)NCC1(c2ccccc2N)CCCC1` had a pIC50 in test [1] of 6.85. In addition, the “Delta TC” value in the test filed under Rattus norvegicus [2] is -58%.
In test [1], `COC(=O)c1ccc(C2(CNC(=O)Nc3c(C(C)C)cccc3C(C)C)CCCC2)cc1` had a pIC50 of 6.44. In addition, the “Delta TC” value in the test listed under Rattus norvegicus [2] is reported as -3%.
As for `CC(C)c1cccc(C(C)C)c1NC(=O)NCC1(c2ccc(N)cc2)CCCC1`, the pIC50 in test [1] was 7.54. Also, the “Delta TC” value in the test listed under Rattus norvegicus [2] is recorded as -76%.
For `CC(C)c1cccc(C(C)C)c1NC(=O)NCC1(c2cccc(OCc3ccccc3)c2)CCCC1` the same measures were 7.52 and -73%.
For `CC(C)c1cccc(C(C)C)c1NC(=O)NCC1(c2ccc(OCc3ccccc3)cc2)CCCC1` the same measures were 7.47 and -33%.
As for `CC(C)c1cccc(C(C)C)c1NC(=O)NCC1(c2ccc(CO)cc2)CCCC1`, the “Delta TC” value in the test filed under Rattus norvegicus [2] stood at 19%.
In test [1], `CC(C)c1cccc(C(C)C)c1NC(=O)NCC1(c2cccc(N(C)C)c2)CCCC1` had a pIC50 of 7.48. Also, the “Delta TC” value in the test filed under Rattus norvegicus [2] was -63%.
Regarding `CC(C)c1cccc(C(C)C)c1NC(=O)NCC1(c2cccc(C(=O)O)c2)CCCC1`, the pIC50 in test [1] is 6.21. In addition, the “Delta TC” value in the test filed under Rattus norvegicus [2] is -40%.
For `CC(C)c1cccc(C(C)C)c1NC(=O)NCC1(c2ccc(N(CCO)CCO)cc2)CCCC1` the same measures were 7.68 and -50%.
For `CC(C)c1cccc(C(C)C)c1NC(=O)NCC1(c2cccc(N)c2)CCCC1` the same measures were 7.68 and -75%.
Take `CC(C)c1cccc(C(C)C)c1NC(=O)NCC1(c2ccc(N(C)C)cc2C(F)(F)F)CCCC1`: the pIC50 in test [1] is 7.30.
Regarding `CC(C)c1cccc(C(C)C)c1NC(=O)NCC1(c2ccc(C(=O)O)cc2)CCCC1`, the pIC50 in test [1] is 5.51. For the same compound, in the test listed under Rattus norvegicus [2], the “Delta TC” value was -8%.
